Experimental data published in ChEMBL document CHEMBL1147115 (2007).
≈ marks a conversion by molar mass, not a printed value.

Columns and labels:
Klebsiella pneumoniae [1] = assay: Antimicrobial activity against ESBL producing Klebsiella pneumoniae 265 isolate; type: functional
Klebsiella pneumoniae [2] = assay: Antimicrobial activity against ESBL producing Klebsiella pneumoniae 268 isolate; type: functional
Klebsiella pneumoniae [3] = assay: Antimicrobial activity against ESBL producing Klebsiella pneumoniae 270 isolate; type: functional
Klebsiella pneumoniae [4] = assay: Antimicrobial activity against ESBL producing Klebsiella pneumoniae 260 isolate; type: functional
Klebsiella pneumoniae [5] = assay: Antimicrobial activity against ESBL producing Klebsiella pneumoniae 264 isolate; type: functional
Escherichia coli [6] = assay: Antimicrobial activity against ESBL producing Escherichia coli 311 isolate; type: functional
Klebsiella pneumoniae [7] = assay: Antimicrobial activity against ESBL producing Klebsiella pneumoniae 255 isolate; type: functional
Klebsiella pneumoniae [8] = assay: Antimicrobial activity against ESBL producing Klebsiella pneumoniae 254 isolate; type: functional
Klebsiella pneumoniae [9] = assay: Antimicrobial activity against ESBL producing Klebsiella pneumoniae 259 isolate; type: functional
Klebsiella pneumoniae [10] = assay: Antimicrobial activity against ESBL producing Klebsiella pneumoniae 263 isolate; type: functional
Klebsiella pneumoniae [11] = assay: Antimicrobial activity against ESBL producing Klebsiella pneumoniae 266 isolate; type: functional
Klebsiella pneumoniae [12] = assay: Antimicrobial activity against ESBL producing Klebsiella pneumoniae 257 isolate; type: functional
Klebsiella pneumoniae [13] = assay: Antimicrobial activity against ESBL producing Klebsiella pneumoniae 258 isolate; type: functional
Klebsiella pneumoniae [14] = assay: Antimicrobial activity against ESBL producing Klebsiella pneumoniae 262 isolate; type: functional
Klebsiella pneumoniae [15] = assay: Antimicrobial activity against ESBL producing Klebsiella pneumoniae 256 isolate; type: functional
Klebsiella pneumoniae [16] = assay: Antimicrobial activity against ESBL producing Klebsiella pneumoniae 261 isolate; type: functional
Escherichia coli [17] = assay: Antimicrobial activity against Escherichia coli ATCC 25922 isolate infected thigh infection model ICR mouse; type: functional, Thigh muscle
Method in brief: (§1)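 Female ICR mice (~25 g) were made neutropenic with cyclophosphamide ip (150 and 100 mg/kg, days −4 and −1) and renally impaired with uranyl nitrate 5 mg/kg ip (day −3). Each thigh got 0.1 ml of 10^5 CFU/ml (or 10^7 for high inoculum) im 2 h pre-therapy. Human-simulated regimens were given sc, three mice per group, for 24 h. Efficacy was the log10 CFU/thigh change versus 0-h controls.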

Escherichia coli [18] = assay: Antimicrobial activity against Escherichia coli 120 isolate infected thigh infection model ICR mouse; type: functional, Thigh muscle; method in brief: as §1
Escherichia coli [19] = assay: Antimicrobial activity against ESBL producing Escherichia coli 320 isolate infected thigh infection model ICR mouse; type: functional, Thigh muscle; method in brief: as §1
Escherichia coli [20] = assay: Antimicrobial activity against ESBL producing Escherichia coli 321 isolate infected thigh infection model ICR mouse; type: functional, Thigh muscle; method in brief: as §1
Escherichia coli [21] = assay: Antimicrobial activity against ESBL producing Escherichia coli 322 isolate infected thigh infection model ICR mouse; type: functional, Thigh muscle; method in brief: as §1
Escherichia coli [22] = assay: Antimicrobial activity against ESBL producing Escherichia coli 310 isolate infected thigh infection model ICR mouse; type: functional, Thigh muscle; method in brief: as §1
Escherichia coli [23] = assay: Antimicrobial activity against ESBL producing Escherichia coli 312 isolate infected thigh infection model ICR mouse; type: functional, Thigh muscle; method in brief: as §1
Escherichia coli [24] = assay: Antimicrobial activity against ESBL producing Escherichia coli 318 isolate infected thigh infection model ICR mouse; type: functional, Thigh muscle; method in brief: as §1
Escherichia coli [25] = assay: Antimicrobial activity against ESBL producing Escherichia coli 243 isolate infected thigh infection model ICR mouse; type: functional, Thigh muscle; method in brief: as §1
Escherichia coli [26] = assay: Antimicrobial activity against ESBL producing Escherichia coli 285 isolate infected thigh infection model ICR mouse; type: functional, Thigh muscle; method in brief: as §1
Klebsiella pneumoniae [27] = assay: Antimicrobial activity against ESBL producing Klebsiella pneumoniae 225 isolate infected thigh infection model ICR mouse; type: functional, Thigh muscle; method in brief: as §1
Klebsiella pneumoniae [28] = assay: Antimicrobial activity against ESBL producing Klebsiella pneumoniae 60 isolate infected thigh infection model ICR mouse; type: functional, Thigh muscle; method in brief: as §1
Escherichia coli [29] = assay: Antimicrobial activity against ESBL producing Escherichia coli 315 isolate infected thigh infection model ICR mouse; type: functional, Thigh muscle; method in brief: as §1
Escherichia coli [30] = assay: Antimicrobial activity against ESBL producing Escherichia coli 130 isolate infected thigh infection model ICR mouse; type: functional, Thigh muscle; method in brief: as §1
Klebsiella pneumoniae [31] = assay: Antimicrobial activity against ESBL producing Klebsiella pneumoniae 265 isolate infected thigh infection model ICR mouse; type: functional, Thigh muscle; method in brief: as §1
Escherichia coli [32] = assay: Antimicrobial activity against ESBL producing Escherichia coli 133 isolate infected thigh infection model ICR mouse; type: functional, Thigh muscle; method in brief: as §1
Klebsiella pneumoniae [33] = assay: Antimicrobial activity against ESBL producing Klebsiella pneumoniae 101 isolate infected thigh infection model ICR mouse; type: functional, Thigh muscle; method in brief: as §1
Klebsiella pneumoniae [34] = assay: Antimicrobial activity against ESBL producing Klebsiella pneumoniae 230 isolate infected thigh infection model ICR mouse; type: functional, Thigh muscle; method in brief: as §1

SMILES: C[C@@H](O)[C@H]1C(=O)N2C(C(=O)O)=C(S[C@@H]3CN[C@H](C(=O)Nc4cccc(C(=O)O)c4)C3)[C@H](C)[C@H]12
- MIC (Klebsiella pneumoniae [1]): 0.5 µg/mL (≈ 1.05 µM)
- MIC (Klebsiella pneumoniae [2]): 0.25 µg/mL (≈ 0.526 µM)
- MIC (Klebsiella pneumoniae [3]): 0.5 µg/mL (≈ 1.05 µM)
- MIC (Klebsiella pneumoniae [4]): 1 µg/mL (≈ 2.1 µM)
- MIC (Klebsiella pneumoniae [5]): 4 µg/mL (≈ 8.41 µM)
- MIC (Escherichia coli [6]): 4 µg/mL (≈ 8.41 µM)
- MIC (Klebsiella pneumoniae [7]): 2 µg/mL (≈ 4.21 µM)
- MIC (Klebsiella pneumoniae [8]): 16 µg/mL (≈ 33.6 µM)
- MIC (Klebsiella pneumoniae [9]): 16 µg/mL (≈ 33.6 µM)
- MIC (Klebsiella pneumoniae [10]): 8 µg/mL (≈ 16.8 µM)
- MIC (Klebsiella pneumoniae [11]): 8 µg/mL (≈ 16.8 µM)
- MIC (Klebsiella pneumoniae [12]): 16 µg/mL (≈ 33.6 µM)
- MIC (Klebsiella pneumoniae [13]): 16 µg/mL (≈ 33.6 µM)
- MIC (Klebsiella pneumoniae [14]): 64 µg/mL (≈ 135 µM)
- MIC (Klebsiella pneumoniae [15]): 32 µg/mL (≈ 67.3 µM)
- MIC (Klebsiella pneumoniae [16]): 128 µg/mL (≈ 269 µM)
- fT>MIC (Escherichia coli [17]): 93%
- fT>MIC (Escherichia coli [18]): 77%
- fT>MIC (Escherichia coli [19]): 40%
- fT>MIC (Escherichia coli [20]): 90%
- fT>MIC (Escherichia coli [21]): 90%
- fT>MIC (Escherichia coli [22]): 67%
- fT>MIC (Escherichia coli [23]): 53%
- fT>MIC (Escherichia coli [24]): 90%
- fT>MIC (Escherichia coli [25]): 67%
- fT>MIC (Escherichia coli [26]): 80%
- fT>MIC (Klebsiella pneumoniae [27]): 87%
- fT>MIC (Klebsiella pneumoniae [28]): 90%
- fT>MIC (Escherichia coli [29]): 77%
- fT>MIC (Escherichia coli [30]): 30%
- fT>MIC (Klebsiella pneumoniae [31]): 40%
- fT>MIC (Escherichia coli [32]): 23%
- fT>MIC (Klebsiella pneumoniae [33]): 60%
- fT>MIC (Klebsiella pneumoniae [34]): 60%
